Laboratory results taken from ChEMBL document CHEMBL4765395, “Design, diversity-oriented synthesis and biological evaluation of novel heterocycle derivatives as non-nucleoside HBV capsid protein inhibitors” (Eur J Med Chem, 2020).
Calls of active or inactive are those of the source. The calls are words filed in the database; no cut-off is given here.

Experiments:
Hepatitis B virus [1] = experiment: Antiviral activity against HBV infected in human HepG2.2.15 cells assessed as reduction in intracellular viral DNA level at 20 uM incubated for 4 days prior to compound washout followed by compound addition and measured after 4 days by fluorogenic probe based RT-qPCR analysis relative to control; type: functional; details: for inhibition: time 8.0 day
[2] = Selectivity index, ratio of CC50 for human HepG2.2.15 cells to IC50 for antiviral activity against HBV infected in human HepG2.2.15 cells assessed as reduction in HBeAg secretion; type: toxicity, cell-based; details: read-out: Ratio CC50/IC50
HepG2 2.2.15 [3] = experiment: Cytotoxicity against human HepG2.2.15 cells assessed as reduction in cell viability at 20 uM incubated for 4 days prior to compound washout followed by compound addition and measured after 4 days by CCK8 assay relative to control; type: cell-based; details: hepg2 2.2.15, 192 h, time 8 day
Hepatitis B virus [4] = experiment: Antiviral activity against HBV infected in human HepG2.2.15 cells assessed as […] incubated for 4 days prior to compound washout followed by compound addition and measured after 4 days by fluorogenic probe based RT-qPCR analysis; type: functional, organism-based
Hepatitis B virus [5] = experiment: Antiviral activity against HBV infected in human HepG2.2.15 cells assessed as reduction in HBsAg secretion incubated for 4 days prior to compound washout followed by compound addition and measured after 4 days by ELISA; type: functional, organism-based
Outline: (§1)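 Five doses (100, 20, 4, 0.8, 0.16 µM) were added in triplicate to HepG2.2.15 cultures for 8 days, with fresh medium on day 4 and untreated controls. Day-8 supernatants were assayed for HBsAg and HBeAg by ELISA kit with absorbance read-out. IC50 is the concentration giving 50% inhibition of antigen secretion.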

[6] = Selectivity index, ratio of CC50 for human HepG2.2.15 cells to IC50 for antiviral activity against HBV infected in human HepG2.2.15 cells assessed as reduction in HBsAg secretion; type: toxicity, cell-based; details: read-out: Ratio CC50/IC50
Hepatitis B virus [7] = experiment: Antiviral activity against HBV infected in human HepG2.2.15 cells assessed as reduction in HBeAg secretion incubated for 4 days prior to compound washout followed by compound addition and measured after 4 days by ELISA; type: functional, organism-based; outline: as §1
[8] = Cytotoxicity against human HepG2.2.15 cells assessed as reduction in cell viability incubated for 4 days prior to compound washout followed by compound addition and measured after 4 days by CCK8 assay; type: cell-based, HepG2 2.2.15; details: time 8 day
Outline: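 Cytotoxicity in HepG2.2.15 cells was measured with five doses (100, 20, 4, 0.8, 0.16 µM) over 8 days, with medium changed on day 4. CCK-8 (10%) was added 0.5 h before the end, OD was read at 450/630 nm, and CC50 is the concentration killing 50% of cells against untreated controls.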

[9] = Selectivity index, ratio of CC50 for human HepG2.2.15 cells to IC50 for antiviral activity against HBV infected in human HepG2.2.15 cells assessed as reduction in intracellular viral DNA level; type: toxicity, cell-based; details: read-out: Ratio CC50/IC50
HepG2 2.2.15 [10] = experiment: Cytotoxicity against human HepG2.2.15 cells assessed as reduction in cell viability at 50 uM incubated for 4 days prior to compound washout followed by compound addition and measured after 4 days by CCK8 assay relative to control; type: cell-based; details: hepg2 2.2.15, 192 h, time 8 day
Hepatitis B virus [11] = experiment: Antiviral activity against HBV infected in human HepG2.2.15 cells assessed as reduction in intracellular viral DNA level at 50 uM incubated for 4 days prior to compound washout followed by compound addition and measured after 4 days by fluorogenic probe based RT-qPCR analysis relative to control; type: functional; details: for inhibition at 50 µM: HepG2.2.15, 192 h, time 8 day; for inhibition: time 8.0 day
Hepatitis B virus [12] = experiment: Binding affinity to recombinant HBV capsid protein assessed as response value at 6.6 uM by surface plasmon resonance analysis (reference value: 11.31)
Outline: (§2)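 Recombinant HBV capsid protein purified and amine-coupled to a CM5 sensor chip. Six doses of test compound run with running buffer containing 5% DMSO, plus eight solvent-calibration solutions and 50% DMSO solution. Samples centrifuged 15 min before loading. PBS and NaAc-HAc buffers used. Binding read as SPR response.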

Hepatitis B virus [13] = experiment: Binding affinity to recombinant HBV capsid protein assessed as response value at 9.9 uM by surface plasmon resonance analysis (reference value: 11.31); outline: as §2
HepG2 2.2.15 [14] = experiment: Cytotoxicity against human HepG2.2.15 cells assessed as reduction in cell viability at 100 uM incubated for 4 days prior to compound washout followed by compound addition and measured after 4 days by CCK8 assay relative to control; type: cell-based; details: hepg2 2.2.15, 192 h, time 8 day
Outline: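 Three wells of 4000 HepG2.2.15 cells per well received a single 100 µM concentration for 8 days, with medium replaced on day 4. CCK-8 (10%) was added 0.5 h before the end, and OD was read at 450 and 630 nm. Percent cell death was calculated against untreated cells.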

Hepatitis B virus [15] = experiment: Binding affinity to recombinant HBV capsid protein assessed as response value at 14.8 uM by surface plasmon resonance analysis (reference value: 11.31); outline: as §2
[16] = (§3) Binding affinity to recombinant HBV capsid protein by surface plasmon resonance analysis; set-up: species or system Hepatitis B virus; outline: as §2
Hepatitis B virus [17] = experiment: as §3; outline: as §2
Hepatitis B virus [18] = experiment: Antiviral activity against HBV infected in human HepG2.2.15 cells assessed as […] at 100 uM incubated for 4 days prior to compound washout followed by compound addition and measured after 4 days by fluorogenic probe based RT-qPCR analysis relative to control; type: functional; details: for inhibition at 100 µM: HepG2.2.15, 192 h, time 8 day
Hepatitis B virus [19] = experiment: Binding affinity to recombinant HBV capsid protein assessed as response value at 22.2 uM by surface plasmon resonance analysis (reference value: 11.31); outline: as §2

CC(C)Cc1nc(-c2ccncc2)sc1C(=O)NCc1ccc(F)cc1
inhibition at 20 µM (Hepatitis B virus [1]; HepG2.2.15, 192 h, time 8 day): 57.8% | selectivity ratio [2]: > 1.6 | Activity (HepG2 2.2.15 [3]): 35.8% | IC50 (Hepatitis B virus [4]): 40.5 µM | IC50 (Hepatitis B virus [5]): 3.8 µM | selectivity ratio [6]: > 26.3 | IC50 (Hepatitis B virus [7]): 62.3 µM | CC50 at 192 h [8]: > 100 µM | selectivity ratio [9]: > 2.5

CCOC(=O)c1cnc(-c2cccc(F)c2)nc1CC(C)C
Activity (HepG2 2.2.15 [10]): Non-Toxic | inhibition at 50 µM (Hepatitis B virus [11]): 46.3%

CC(C)Cc1nc(-c2ccsc2)sc1C(=O)NCc1ccc(F)cc1
inhibition (Hepatitis B virus [1]): inactive | Activity (HepG2 2.2.15 [3]): 6.7%

CC(C)Cc1nc(-c2ccccc2)ncc1C(=O)NCc1ccccc1
Activity (HepG2 2.2.15 [10]): Non-Toxic | inhibition (Hepatitis B virus [11]): inactive

CC(C)Cc1sc(-c2nccs2)nc1C(=O)Nc1ccc(F)cc1
Activity (Hepatitis B virus [12]): 15.4 RU | selectivity ratio [2]: < 0.8 | IC50 (Hepatitis B virus [4]): 2.2 µM | IC50 (Hepatitis B virus [5]): > 100 µM | Activity (Hepatitis B virus [13]): 18.8 RU | selectivity ratio [6]: < 0.8 | IC50 (Hepatitis B virus [7]): > 100 µM | CC50 at 192 h [8]: 80.8 µM | selectivity ratio [9]: 36.7 | Activity (HepG2 2.2.15 [14]): Non-Toxic | Activity (Hepatitis B virus [15]): 20.6 RU | Kd [16]: 60 µM | Activity (Hepatitis B virus [17]): Dose-dependent effect | inhibition at 100 µM (Hepatitis B virus [18]): 89.8% | Activity (Hepatitis B virus [19]): 26.4 RU

O=C(NCc1ccc(F)cc1)c1ccc(-c2ccccc2)nc1-c1ccccc1
Activity (HepG2 2.2.15 [10]): 4.4% | inhibition (Hepatitis B virus [11]): inactive

O=C(NC1CC1)c1cn(-c2cccc(F)c2)nc1NCc1ccccc1
Activity (HepG2 2.2.15 [14]): 40.8% | inhibition at 100 µM (Hepatitis B virus [18]): 38.8%

CC(C)Cc1nc(NC(=O)c2cccs2)sc1C(=O)NCc1ccc(F)cc1
inhibition (Hepatitis B virus [1]): inactive | Activity (HepG2 2.2.15 [3]): 15.2%

CCOC(=O)c1cn(-c2cccc(F)c2)nc1NCc1ccccc1
Activity (HepG2 2.2.15 [14]): Non-Toxic | inhibition at 100 µM (Hepatitis B virus [18]): 14.6%

CC(C)Cc1nc(-c2cccc(F)c2)ncc1C(=O)O
selectivity ratio [2]: > 10.3 | IC50 (Hepatitis B virus [4]): 9.9 µM | IC50 (Hepatitis B virus [5]): > 100 µM | IC50 (Hepatitis B virus [7]): 9.7 µM | CC50 at 192 h [8]: > 100 µM | Activity (HepG2 2.2.15 [10]): Non-Toxic | selectivity ratio [9]: > 10.1 | inhibition at 50 µM (Hepatitis B virus [11]): 54.2%

CCOC(=O)c1cn(-c2nccs2)nc1NCc1ccccc1
Activity (HepG2 2.2.15 [14]): 30.4% | inhibition (Hepatitis B virus [18]; time 8.0 day): inactive

CCNc1nn(-c2cccc(F)c2)cc1C(=O)OCC
Activity (HepG2 2.2.15 [14]): 10.9% | inhibition at 100 µM (Hepatitis B virus [18]): 39.9%

Cc1ccc(-c2nc(CC(C)C)c(C(=O)NCc3ccc(F)cc3)s2)s1
inhibition (Hepatitis B virus [1]): inactive | Activity (HepG2 2.2.15 [3]): Non-Toxic
